These results are taken from ChEMBL document CHEMBL1629526, “4-[1-(Substituted aryl/alkyl carbonyl)-benzoimidazol-2-yl]-benzenesulfonic acids: synthesis, antimicrobial activity, QSAR studies, and antiviral evaluation” (Eur J Med Chem, 2010).

Each structure is given as a SMILES string. Values after ≈ are worked out from the molar mass of the structure shown.

For orientation: CC50 means the concentration that lowers cell viability or growth by half. One may read the EC50 as the concentration giving half of the maximal effect.

Data set [1] is described as follows: Cytotoxicity against MDCK cells assessed as cell viability by MTS assay. Type of data set: cell-based, Canis lupus familiaris. Conditions: dog, MDCK cells. The procedure, abridged: (§1)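 Uninfected cultures were run in parallel with the antiviral assays. Viability was read by colorimetric formazan MTS assay.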
(Tetrazolium dyes change colour on reduction, which living cells bring about.)

Data set [2] is described as follows: Cytotoxicity against MDCK cells assessed as altered cell morphology. The conditions noted are these: dog. Type of data set: cell-based, Canis lupus familiaris. The procedure, abridged: (§2)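 Uninfected cell cultures run alongside the antiviral assays, exposed to serial compound dilutions and incubated at 37 °C for 2–4 days. Toxicity was scored microscopically and reported as the minimum cytotoxic concentration (MCC), the lowest concentration causing a detectable change in normal cell morphology.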

Data set [3] has as its system Influenza A virus. Briefly: Antiviral activity against Influenza A H1N1 virus subtype infected in MDCK cells assessed as inhibition of virus induced cytopathicity by visual scoring of CPE. Type of data set: functional, organism-based.
The subject of data set [4] is Influenza A virus. Briefly: Antiviral activity against Influenza A H1N1 virus subtype infected in MDCK cells assessed as inhibition of virus induced cytopathicity after 2 to 4 days by MTS assay. Type of data set: functional, organism-based. On the technique in general: Damage to the host cells serves as the signal in cytopathic effect assays.
Data set [5] relates to Influenza A virus. Briefly: Antiviral activity against Influenza A H3N2 virus subtype infected in MDCK cells assessed as inhibition of virus induced cytopathicity after 2 to 4 days by MTS assay. The class given is functional, organism-based.
Data set [6] has as its system Influenza B virus. Briefly: Antiviral activity against Influenza B virus infected in MDCK cells assessed as inhibition of virus induced cytopathicity by visual scoring of CPE. The class given is functional, organism-based.
The subject of data set [7] is Influenza B virus. Briefly: Antiviral activity against Influenza B virus infected in MDCK cells assessed as inhibition of virus induced cytopathicity after 2 to 4 days by MTS assay. The class given is functional, organism-based.
Data set [8] relates to Influenza A virus. Briefly: Antiviral activity against Influenza A H3N2 virus subtype infected in MDCK cells assessed as inhibition of virus induced cytopathicity by visual scoring of CPE. Type of data set: functional, organism-based.
Data set [9] can be described thus: Cytotoxicity against human HEL cells assessed as altered cell morphology. Type of data set: cell-based. Put shortly: as §2
Data set [10] deals with Human alphaherpesvirus 1. Briefly: Antiviral activity against Herpes simplex virus 1 KOS infected in HEL cells assessed as inhibition of virus induced cytopathicity after 2 to 4 days by MTS assay. The class given is functional, organism-based. Conditions: Human alphaherpesvirus 1, KOS.
Data set [11] concerns Human alphaherpesvirus 2. Briefly: Antiviral activity against Herpes simplex virus 2 G infected in HEL cells assessed as inhibition of virus induced cytopathicity after 2 to 4 days by MTS assay. The class given is functional, organism-based. Conditions: Human alphaherpesvirus 2, strain G.
Data set [12] deals with Vaccinia virus. Briefly: Antiviral activity against Vaccinia virus infected in HEL cells assessed as inhibition of virus induced cytopathicity after 2 to 4 days by MTS assay. Type of data set: functional, organism-based. Conditions: Orthopoxvirus vaccinia.
Data set [13] concerns Vesicular stomatitis virus. Briefly: Antiviral activity against Vesicular stomatitis virus infected in HEL cells assessed as inhibition of virus induced cytopathicity after 2 to 4 days by MTS assay. The class given is functional, organism-based.
Data set [14] has as its system Human alphaherpesvirus 1. Briefly: Antiviral activity against thymidine kinase deficient acyclovir-resistant Herpes simplex virus 1 KOS infected in HEL cells assessed as inhibition of virus induced cytopathicity after 2 to 4 days by MTS assay. Type of data set: functional, organism-based. Conditions: Human alphaherpesvirus 1, KOS.
The nature of data set [15]: Cytotoxicity against human HeLa cells assessed as cell viability by MTS assay. Conditions: HeLa cells. The class given is cell-based. The procedure, abridged:
as §1

Data set [16] is described as follows: Cytotoxicity against human HeLa cells assessed as altered cell morphology. Type of data set: cell-based. The procedure, abridged:
as §2

Data set [17] relates to Vesicular stomatitis virus. Briefly: Antiviral activity against Vesicular stomatitis virus infected in human HeLa cells assessed as inhibition of virus induced cytopathicity by visual scoring of CPE. The class given is functional, organism-based.
For data set [18], the system named is Coxsackievirus B4. Briefly: Antiviral activity against coxsackievirus B4 infected in human HeLa cells assessed as inhibition of virus induced cytopathicity by visual scoring of CPE. The class given is functional, organism-based. The conditions noted are these: Enterovirus B.
Data set [19] deals with Coxsackievirus B4. Briefly: Antiviral activity against coxsackievirus B4 infected in human HeLa cells assessed as inhibition of virus induced cytopathicity after 2 to 4 days by MTS assay. The class given is functional, organism-based. The conditions noted are these: Enterovirus B.
Data set [20] concerns Respiratory syncytial virus. Briefly: Antiviral activity against Respiratory syncytial virus infected in human HeLa cells assessed as inhibition of virus induced cytopathicity by visual scoring of CPE. Type of data set: functional, organism-based.
The subject of data set [21] is Respiratory syncytial virus. Briefly: Antiviral activity against Respiratory syncytial virus infected in human HeLa cells assessed as inhibition of virus induced cytopathicity after 2 to 4 days by MTS assay. Type of data set: functional, organism-based.
Data set [22] is described as follows: Cytotoxicity against african green monkey Vero cells assessed as altered cell morphology. Type of data set: cell-based. Conditions: chlorocebus sabaeus. Put shortly: as §2
Data set [23] deals with Human respirovirus 3. Briefly: Antiviral activity against parainfluenza-3 virus infected in african green monkey Vero cells assessed as inhibition of virus induced cytopathicity after 2 to 4 days by MTS assay. The class given is functional, organism-based. Conditions: Human respirovirus 3, Vero.
Data set [24] concerns Mammalian orthoreovirus 1. Briefly: Antiviral activity against Reovirus 1 virus infected in african green monkey Vero cells assessed as inhibition of virus induced cytopathicity after 2 to 4 days by MTS assay. Type of data set: functional, organism-based. The conditions noted are these: Mammalian orthoreovirus 1, Vero.
The test system of data set [25] is Coxsackievirus B4. Briefly: Antiviral activity against Coxsackie virus B4 infected in african green monkey Vero cells assessed as inhibition of virus induced cytopathicity after 2 to 4 days by MTS assay. Type of data set: functional, organism-based. The conditions noted are these: Enterovirus B.
Data set [26] concerns Punta Toro virus. Briefly: Antiviral activity against Punta Toro virus infected in african green monkey Vero cells assessed as inhibition of virus induced cytopathicity after 2 to 4 days by MTS assay. Type of data set: functional, organism-based.

As for `NC12CC3CC(CC(C3)C1)C2` [AMANTADINE], the CC50 in data set [1] was more than 200 µg/mL. Also, the MCC in [2] is more than 200 µg/mL. The EC50 in [3] is 18 µg/mL (≈ 119 µM); in data set [4], 44 µg/mL (≈ 291 µM); in [5] it was 0.2 µg/mL (≈ 1.32 µM); in data set [6] it was more than 200 µg/mL; in data set [7] it was more than 200 µg/mL.

`CC(N)C12CC3CC(CC(C3)C1)C2` (centres undefined) [RIMANTADINE]: in data set [1], the CC50 was more than 200 µg/mL. Besides, the MCC in [2] is more than 200 µg/mL. The EC50 in data set [3] is 4 µg/mL (≈ 22.3 µM); in [4] it was 12 µg/mL (≈ 66.9 µM); in [8] it was 0.03 µg/mL (≈ 0.167 µM); in data set [5] it was 0.02 µg/mL (≈ 0.112 µM); in [6], more than 200 µg/mL; in [7] it was more than 200 µg/mL.

As for `NC(=O)c1ncn([C@@H]2O[C@H](CO)[C@@H](O)[C@H]2O)n1` [RIBAVIRIN], the MCC in data set [9] was more than 250 µg/mL; in [16], more than 250 µg/mL; in [2] it was more than 100 µg/mL; in data set [22], more than 250 µg/mL. In addition, the EC50 is 1 µg/mL (≈ 4.09 µM) in data set [10]; 2 µg/mL (≈ 8.19 µM) in [11]; 10 µg/mL (≈ 40.9 µM) in [12]; more than 250 µg/mL in [13]; 2 µg/mL (≈ 8.19 µM) in data set [14]; 10 µg/mL (≈ 40.9 µM) in data set [17]. Further, the EC50 was found to be 50 µg/mL (≈ 205 µM) in data set [18]; 14 µg/mL (≈ 57.3 µM) in data set [19]; 6 µg/mL (≈ 24.6 µM) in data set [20]; 2.8 µg/mL (≈ 11.5 µM) in [21]; 9 µg/mL (≈ 36.9 µM) in data set [3]; 12 µg/mL (≈ 49.1 µM) in [4]. The EC50 in data set [5] was 8.4 µg/mL (≈ 34.4 µM); in data set [6], 7 µg/mL (≈ 28.7 µM); in [7], 4.3 µg/mL (≈ 17.6 µM); in [23] it was 95 µg/mL (≈ 389 µM); in data set [24] it was 112 µg/mL (≈ 459 µM); in data set [25], 250 µg/mL (≈ 1020 µM). Moreover, the EC50 in data set [26] was 112 µg/mL (≈ 459 µM). Besides, the CC50 in [15] was more than 250 µg/mL.
